Laboratory results: ChEMBL document CHEMBL1156288, “Synthesis and evaluation of tricyclic derivatives containing a non-aromatic amide as inhibitors of poly(ADP-ribose)polymerase-1 (PARP-1)” (Bioorg Med Chem Lett, 2010)

Legend:
[1] = biological target: T1, Poly [ADP-ribose] polymerase 1 (Homo sapiens, UniProt P09874); settings: CHO-K1
[2] = Solubility in water; assay type: physicochemical; settings: buffer
[3] = biological target: T1, Poly [ADP-ribose] polymerase 1; experiment: Inhibition of PARP1
[4] = Half life in human liver microsomes by LC/MS/MS analysis; assay type: ADME, Microsome
How it was run: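 Human liver microsomes incubated at 37 °C. Parent compound quantified by LC/MS/MS at 0, 15, 45 and 80 min, giving t1/2 in min. Mean of triplicate experiments; buspirone run alongside.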

[5] = Drug level in rat brain at 10 mg/kg, iv after 0.17 hrs by LC/MS/MS analysis; assay type: ADME, organism-based; set-up: dose 10 mg/kg, route intravenous; settings: read-out: Drug uptake
How it was run: (§1)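 Single intravenous dose of 10 mg/kg in rats, n = 3. Brain (ng/g) and plasma (ng/ml) concentrations measured by LC/MS/MS at 0.17, 0.75 and 4.00 h. Ratio is brain over plasma concentration.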

[6] = Half life in rat at 10 mg/kg, iv by LC/MS/MS analysis; assay type: ADME, organism-based; set-up: dose 10 mg/kg, route intravenous; settings: in vivo
How it was run: (§2)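 Rats (n = 3) given 10 mg/kg by intravenous administration; plasma levels measured by LC/MS/MS; AUC0-inf, CL and t1/2 reported.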

[7] = AUC (0 to infinity) in rat at 10 mg/kg, iv by LC/MS/MS analysis; assay type: ADME, organism-based; set-up: time infinity, dose 10 mg/kg, route intravenous; settings: plasma
How it was run: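 Rats (n = 3) received a single 10 mg/kg intravenous dose. Drug levels were measured by LC/MS/MS, and AUC from zero to infinity was derived alongside clearance and half-life as part of the pharmacokinetic profile.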

[8] = Drug level in rat plasma at 10 mg/kg, iv after 0.75 hrs by LC/MS/MS analysis; assay type: ADME, organism-based; set-up: dose 10 mg/kg, route intravenous
How it was run: as §1

[9] = Drug level in rat plasma at 10 mg/kg, iv after 0.17 hrs by LC/MS/MS analysis; assay type: ADME, organism-based; set-up: dose 10 mg/kg, route intravenous
How it was run: as §1

[10] = Ratio of drug level in brain to plasma in rat at 10 mg/kg, iv after 4 hrs by LC/MS/MS analysis; assay type: ADME, organism-based; set-up: dose 10 mg/kg, route intravenous
How it was run: as §1

[11] = Ratio of drug level in brain to plasma in rat at 10 mg/kg, iv after 0.75 hrs by LC/MS/MS analysis; assay type: ADME, organism-based; set-up: dose 10 mg/kg, route intravenous
How it was run: as §1

[12] = Clearance in rat at 10 mg/kg, iv by LC/MS/MS analysis; assay type: ADME, organism-based; set-up: dose 10 mg/kg, route intravenous; settings: in vivo
How it was run: as §2

[13] = Drug level in rat plasma at 10 mg/kg, iv after 4 hrs by LC/MS/MS analysis; assay type: ADME, organism-based; set-up: dose 10 mg/kg, route intravenous
How it was run: as §1

[14] = Drug level in rat brain at 10 mg/kg, iv after 0.75 hrs by LC/MS/MS analysis; assay type: ADME, organism-based; set-up: dose 10 mg/kg, route intravenous; settings: read-out: Drug uptake
How it was run: as §1

[15] = Drug level in rat brain at 10 mg/kg, iv after 4 hrs by LC/MS/MS analysis; assay type: ADME, organism-based; set-up: dose 10 mg/kg, route intravenous; settings: read-out: Drug uptake
How it was run: as §1

[16] = Ratio of drug level in brain to plasma in rat at 10 mg/kg, iv after 0.17 hrs by LC/MS/MS analysis; assay type: ADME, organism-based; set-up: dose 10 mg/kg, route intravenous
How it was run: as §1

T1 sequence (P09874 whole entry): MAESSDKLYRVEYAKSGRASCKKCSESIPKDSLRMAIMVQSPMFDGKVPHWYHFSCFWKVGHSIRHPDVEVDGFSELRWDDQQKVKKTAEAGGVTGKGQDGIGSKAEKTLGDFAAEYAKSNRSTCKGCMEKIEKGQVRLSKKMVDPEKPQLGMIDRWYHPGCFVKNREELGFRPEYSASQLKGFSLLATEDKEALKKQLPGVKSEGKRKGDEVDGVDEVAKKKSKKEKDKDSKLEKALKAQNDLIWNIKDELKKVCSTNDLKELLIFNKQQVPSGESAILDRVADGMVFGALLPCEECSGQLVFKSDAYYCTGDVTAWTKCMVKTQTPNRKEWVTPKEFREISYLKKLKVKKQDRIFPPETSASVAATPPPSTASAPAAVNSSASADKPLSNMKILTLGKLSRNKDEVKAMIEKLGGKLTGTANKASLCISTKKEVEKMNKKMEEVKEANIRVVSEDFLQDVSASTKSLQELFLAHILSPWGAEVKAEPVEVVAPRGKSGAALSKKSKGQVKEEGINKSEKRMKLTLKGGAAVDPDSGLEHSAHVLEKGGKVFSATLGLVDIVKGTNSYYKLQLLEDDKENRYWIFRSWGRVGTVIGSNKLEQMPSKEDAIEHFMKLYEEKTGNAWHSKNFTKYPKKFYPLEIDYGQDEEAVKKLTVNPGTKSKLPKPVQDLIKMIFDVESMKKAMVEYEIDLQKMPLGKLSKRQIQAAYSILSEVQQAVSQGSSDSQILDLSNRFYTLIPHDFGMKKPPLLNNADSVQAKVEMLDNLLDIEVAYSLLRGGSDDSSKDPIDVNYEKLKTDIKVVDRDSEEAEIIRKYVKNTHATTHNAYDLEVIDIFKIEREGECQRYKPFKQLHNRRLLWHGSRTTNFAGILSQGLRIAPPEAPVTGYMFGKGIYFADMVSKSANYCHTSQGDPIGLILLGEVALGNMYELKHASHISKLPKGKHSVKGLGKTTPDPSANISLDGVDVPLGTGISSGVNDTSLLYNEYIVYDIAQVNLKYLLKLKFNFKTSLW

SMILES: CCN1CCC(Oc2ccc3[nH]c(=O)c4c(c3c2)CCSC4)C1 (stereo not drawn)
- ED50 [1]: 350 nM
- solubility [2]: Soluble
- IC50 [3]: 13 nM

SMILES: CCCN1CCCC(Oc2ccc3[nH]c(=O)c4c(c3c2)CCSC4)C1 (stereo not drawn)
- ED50 [1]: 740 nM
- solubility [2]: Soluble
- IC50 [3]: 56 nM

SMILES: O=C1CC2(CCCC2)CC(=O)N1CCCCN1CCN(c2ncccn2)CC1 [BUSPIRONE]
- half-life [4]: 3.8 min

SMILES: O=c1[nH]c2ccc(OC3CCN(c4ccccc4)CC3)cc2c2c1CSCC2
- ED50 [1]: 1860 nM
- IC50 [3]: 695 nM

SMILES: O=c1[nH]c2ccc(OC3CCCNC3)cc2c2c1CSCC2 (stereo not drawn)
- ED50 [1]: 890 nM
- solubility [2]: Soluble
- IC50 [3]: 28 nM

SMILES: CN1CCC(Oc2ccc3[nH]c(=O)c4c(c3c2)CCSC4)C1 (stereo not drawn)
- ED50 [1]: 730 nM
- solubility [2]: Soluble
- IC50 [3]: 80 nM

SMILES: O=c1[nH]c2ccc(OC3CCN(CCO)CC3)cc2c2c1CSCC2
- ED50 [1]: 1600 nM
- solubility [2]: Soluble
- IC50 [3]: 29 nM

SMILES: CC(C)CCN1CCC(Oc2ccc3[nH]c(=O)c4c(c3c2)CCSC4)CC1
- ED50 [1]: 740 nM
- solubility [2]: Soluble
- IC50 [3]: 71 nM

SMILES: CCCN1CCC(Oc2ccc3[nH]c(=O)c4c(c3c2)CCSC4)CC1
- concentration at 0.17 h [5]: 1700 ng/g
- half-life [6]: 207 min
- AUC(0-inf) [7]: 2910 ng·h/mL
- concentration at 0.75 h [8]: 610 ng/mL
- concentration at 0.17 h [9]: 2480 ng/mL
- ED50 [1]: 220 nM
- Kp at 4 h [10]: 0.72
- Kp at 0.75 h [11]: 0.64
- half-life [4]: 52.6 min
- clearance [12]: 56.7 mL/min/kg
- concentration at 4 h [13]: 18 ng/mL
- concentration at 0.75 h [14]: 391 ng/g
- solubility [2]: Soluble
- concentration at 4 h [15]: 13 ng/g
- Kp at 0.17 h [16]: 0.69
- IC50 [3]: 42 nM

SMILES: O=S(=O)(NCCCN1CCOCC1)c1ccc2c(c1)Cc1c-2nc(O)c2ccccc12
- ED50 [1]: 1000 nM

SMILES: O=c1[nH]c2ccc(OC3CCN(Cc4ccccc4)CC3)cc2c2c1CSCC2
- ED50 [1]: 800 nM
- solubility [2]: Soluble
- IC50 [3]: 53 nM

SMILES: O=c1[nH]c2ccc(OC3CCN(CCc4ccccc4)CC3)cc2c2c1CSCC2
- ED50 [1]: 360 nM
- solubility [2]: Soluble
- IC50 [3]: 38 nM

SMILES: CN(C)c1ccc(CCN2CCC(Oc3ccc4[nH]c(=O)c5c(c4c3)CCSC5)CC2)cc1
- ED50 [1]: 9440 nM
- solubility [2]: Soluble
- IC50 [3]: > 10000 nM

SMILES: COCCN1CCC(Oc2ccc3[nH]c(=O)c4c(c3c2)CCSC4)CC1
- ED50 [1]: 1260 nM
- solubility [2]: Soluble
- IC50 [3]: 40 nM

SMILES: CCCCCN1CCC(Oc2ccc3[nH]c(=O)c4c(c3c2)CCSC4)CC1
- ED50 [1]: 580 nM
- solubility [2]: Soluble
- IC50 [3]: 45 nM

SMILES: O=c1[nH]c2ccc(OC3CCN(CCN4CCCCC4)CC3)cc2c2c1CSCC2
- ED50 [1]: > 30000 nM
- solubility [2]: Soluble
- IC50 [3]: 173 nM

SMILES: CCN1CCCC(Oc2ccc3[nH]c(=O)c4c(c3c2)CCSC4)C1 (stereo not drawn)
- ED50 [1]: 280 nM
- solubility [2]: Soluble
- IC50 [3]: 25 nM

SMILES: O=c1[nH]c2ccc(O)cc2c2c1CSCC2
- IC50 [3]: 99 nM

SMILES: CN1CCCC(Oc2ccc3[nH]c(=O)c4c(c3c2)CCSC4)C1 (stereo not drawn)
- ED50 [1]: 580 nM
- solubility [2]: Soluble
- IC50 [3]: 39 nM
